# Screening results: PubChem, several laboratories
# This is a sample that favours compounds with a hit; in the whole collection about 1.8% have one here.
# TDP2 absorb – TDP2 (human) inhibition, absorbance primary screen. recombinant TDP2, T5PNP hydrolysis, p-nitrophenol absorbance 415 nm. inhibition, % at 12.8 µM. 0.34% of 370,000 active. AID 720702;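 active = inhibition above the mean of all tested compounds plus 3 SD, set per campaign, cut at about 25% in these data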;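 note: 0% = DMSO with enzyme and 100% = buffer with substrate but no TDP2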
# Target sequence (O95551 whole entry, looked up): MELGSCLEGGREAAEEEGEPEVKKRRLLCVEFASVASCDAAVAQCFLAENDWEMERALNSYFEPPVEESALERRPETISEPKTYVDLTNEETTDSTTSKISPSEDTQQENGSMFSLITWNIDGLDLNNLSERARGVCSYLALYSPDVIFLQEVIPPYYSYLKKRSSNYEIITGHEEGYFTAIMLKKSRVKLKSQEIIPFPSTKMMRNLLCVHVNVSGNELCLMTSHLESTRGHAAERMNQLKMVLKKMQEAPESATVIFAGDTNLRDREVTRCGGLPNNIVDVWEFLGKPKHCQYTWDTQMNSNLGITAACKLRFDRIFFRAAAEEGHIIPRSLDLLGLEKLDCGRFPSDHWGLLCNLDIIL
#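 System – recombinant human TDP2 · Quantity – TDP2 enzyme at 120 nM final · Doses – single concentration, 12.8 µM nominal, with 1% DMSO · Incubation – 2 h at 37 °C · Measured by – epi absorbance of p-nitrophenol freed from T5PNP by hydrolysis · Read-out – % inhibition relative to enzyme-containing and enzyme-free wells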
# LEDGF integ inh – blocks HIV-1 LEDGF/p75-dependent DNA integration. TR-FRET IN-LEDGF/p75 DNA integration, Eu/Cy5. inhibition, % at 3.7 µM. 0.64% of 370,000 active. AID 743269;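 active = inhibition above the screen-wide mean plus 3 SD, cut at about 13% in these data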;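 note: signal is the Cy5 over europium emission ratio at 671 and 618 nm; 0% = plate median of compound wells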
# NSD2 inh – inhibitors of human histone methyltransferase NSD2; NSD2 peptide methylation, AlphaScreen, 120 min; inhibition, % at 12.5 µM; 0.54% of 310,000 active; AID 743445; in the data active = inhibition above about 50%
# UHRF1 binding – blocks human UHRF1 binding to methylated DNA | Q96T88 | UHRF1 binding to methylated oligo, TR-FRET | inhibition, % at 4.4 µM | 0.75% of 370,000 active | AID 687016; in the data active = inhibition above about 21%;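 note: UHRF1 SRA domain binding a hemimethylated CpG hairpin DNA probe; 0% = median of test compound wells and 100% = reference inhibitor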
# MBD2 DNA inh – inhibitors of human MBD2 binding to methylated oligonucleotide. Q9UBB5. TR-FRET. inhibition, % at 4.4 µM. 0.31% of 370,000 active. AID 686964; in the data active = inhibition above about 13%
# Casp6 inh – blocks human caspase-6 cleavage activity. P55212. purified caspase-6, Z-VEID-R110 cleavage fluorescence. inhibition, % at 12.5 µM. 0.53% of 350,000 active. AID 686996;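 active = mean inhibition across replicates at least about 35%, with every replicate also reaching that limit, limit read from the data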;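 note: 0% = median of neutral control wells and 100% = no fluorescence left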
# Target sequence (P55212 24-179 limits assumed): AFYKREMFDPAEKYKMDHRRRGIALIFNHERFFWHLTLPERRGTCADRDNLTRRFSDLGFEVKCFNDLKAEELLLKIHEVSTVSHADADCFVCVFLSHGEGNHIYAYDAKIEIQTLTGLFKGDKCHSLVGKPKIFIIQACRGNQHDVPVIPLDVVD
# Target sequence (P55212 194-293 limits assumed): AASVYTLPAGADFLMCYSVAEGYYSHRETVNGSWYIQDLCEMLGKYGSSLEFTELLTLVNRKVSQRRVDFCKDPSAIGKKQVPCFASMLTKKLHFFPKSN
# * marks the source's active call; other numbers are inactive results; nt = not tested or not shown; ! = repeats disagree.
SMILES,TDP2 absorb,LEDGF integ inh,NSD2 inh,UHRF1 binding,MBD2 DNA inh,Casp6 inh
C[C@H](CO)N1C[C@H](C)[C@@H](CN(C)S(=O)(=O)c2ccc(Cl)cc2)OCCCC[C@H](C)Oc2ccc(NC(=O)c3ccncc3)cc2C1=O,nt,nt,nt,nt,nt,1
CCCCNC(=O)N1CCOCCOCCN(C(=O)NCCCC)CCOCCOCC1,2,1,0,-2,6,nt
CCN1[C@@H]2c3ccc(-c4cccc(F)c4)c(=O)n3C[C@@H]2[C@@H](CO)[C@@H]1C(=O)NCCCN(C)C,nt,nt,nt,nt,nt,1
CCOC(=O)C(Cc1ccnc2ccccc12)=NO,-3,2,0,-3,-3,-1
O=C1CC(=O)Nc2cc(S(=O)(=O)NCc3cccs3)ccc2N1,8,-1,2,24*,9,-3
C[C@@H]1CN([C@H](C)CO)C(=O)c2cc(NS(=O)(=O)c3ccccc3)ccc2O[C@@H](C)CCCCO[C@@H]1CN(C)S(C)(=O)=O,nt,nt,nt,nt,nt,3
O=C(CSc1nc2ccccc2c(=O)[nH]1)Nc1ccc(N2CCOCC2)cc1,-2,-1,0,3,-2,58*
O=C(N/N=C/c1ccc([N+](=O)[O-])o1)c1ccccc1NS(=O)(=O)c1cccs1,-9,6,nt,-5,-2,40*
COc1ccc(S(=O)(=O)N(C)C[C@H]2Oc3ccc(NC(=O)CCCCCC(=O)Nc4ccccc4N)cc3C(=O)N([C@@H](C)CO)C[C@@H]2C)cc1,nt,nt,nt,nt,nt,1
CCOC(=O)COc1cnc2ccccc2n1,3,2,-2,22*,7,-1
CC(C)NC(=O)N(C)C[C@H]1OCCCC[C@H](C)Oc2ccc(NS(=O)(=O)c3ccccc3)cc2C(=O)N([C@H](C)CO)C[C@H]1C,3,5,nt,22*,7,-2
O=C(C[C@@H]1C=C[C@H](NS(=O)(=O)c2ccc(F)cc2)[C@@H](CO)O1)NC1CCC1,nt,nt,nt,nt,nt,1
CCOc1ccc(Br)cc1S(=O)(=O)Nc1cccc(S(=O)(=O)N(C)c2ccccc2)c1,2,1,1,23*,-4,-6
O=C(C[C@@H]1C[C@@H]2c3cc(NC(=O)CC4CC4)ccc3O[C@@H]2[C@H](CO)O1)NCc1ccccc1F,nt,nt,nt,nt,nt,4
O=[N+]([O-])c1cc([N+](=O)[O-])c2cc(-c3cccnc3)[nH]c2c1,26*,4,-1,-9,1,0
O=C(CCN=C1NS(=O)(=O)c2ccccc21)OCC(=O)c1ccccc1,-1,1,-2,32*,0,1
CCO[C@H]1OC(C(=O)N2CCCC2)=C[C@@H](c2ccc(C(F)(F)F)cc2)[C@@H]1CCCO,nt,nt,nt,nt,nt,-3
O=C(COC(=O)Cc1ccc(Cl)cc1)NCc1ccco1,1,11,8,13,6,42*
CC(C)CC#Cc1ccc([C@H]2[C@H](CO)N3C(=O)CN(C(=O)c4ccccn4)C[C@@H]23)cc1,nt,nt,nt,nt,nt,0
C[C@H](CO)N1C[C@H](C)[C@@H](CN(C)C(=O)C2CC2)OCc2ccccc2-c2ccccc2C1=O,nt,nt,nt,nt,nt,-2
O=C(NCCc1ccncc1)[C@@H]1[C@@H](CO)[C@@H]2Cn3c(ccc(-c4ccc(F)cc4)c3=O)[C@H]1N2,nt,nt,nt,nt,nt,-5
CN(C)c1ccc2c(c1)[C@H]1C[C@H](CC(=O)NCC3CC3)O[C@H](CO)[C@H]1O2,nt,nt,nt,nt,nt,0
C[C@H]1CN([C@@H](C)CO)C(=O)c2cc(NC(=O)NC3CCCCC3)ccc2O[C@@H]1CN(C)C(=O)Nc1ccc(C(F)(F)F)cc1,nt,nt,nt,nt,nt,-2
O=C(NCc1ccccc1)[C@]1(CCS(=O)(=O)c2ccccc2)N=C(c2ccc(OCCCO)cc2)O[C@@H]1c1ccccc1,nt,nt,nt,nt,nt,2
CCC(=O)N1C[C@@H](C)[C@H](OC)CN(C)C(=O)c2cc(NC(=O)CC(F)(F)F)ccc2OC[C@@H]1C,nt,nt,nt,nt,nt,2
SMILES,TDP2 absorb,LEDGF integ inh,NSD2 inh,UHRF1 binding,MBD2 DNA inh,Casp6 inh
O=C(CC1C(=O)NCCN1C/C=C/c1ccccc1)NCCc1ccncc1 (stereo not drawn),-1,0,-3,23*,10,-1
O=C(c1cccc(F)c1)N1CC(=O)N2[C@H](C1)[C@H](c1ccc(-c3ccccc3F)cc1)[C@@H]2CO,nt,nt,nt,nt,nt,-2
CN1CCN(C(=O)/C(=C/c2ccccc2Cl)NC(=O)c2ccccc2)CC1,5,45*,8,1,3,1
COCCCN1C(=O)C(=O)/C(=C(/O)c2ccccc2)C1c1ccc(N(C)C)cc1 (stereo not drawn),-4,2,0,-1,2,29
COc1ccc(CNC(=O)C[C@H]2C[C@H](C(=O)N3CCCCC3)[C@@]3(C)c4[nH]c5ccc(Cl)cc5c4CCN3C2=O)cc1OC,-2,-4,nt,21*,11,4
CCCn1c(SCC(=O)c2cc(C)n(C3CC3)c2C)n[nH]c1=O,8,-2,4,26*,-4,-1
N#C/C(=C/c1cccn1-c1cccc(C(=O)O)c1)c1ccc(F)cc1,10,2,24,1,0,70*
Cc1cc(C(=O)COC(=O)c2cccnc2Cl)c(C)n1C,2,35*,2,0,-5,1
O=C1OCC2=Nc3cccc4cccc(c34)N12,4,-6,-3,-11,-10,0
Cc1cccc2nc(CSc3nnc(N)s3)cn12,4,4,-2,-1,-6,3
Cc1ccc(S(=O)(=O)NC[C@@H]2CC[C@@H]3[C@@H](CN3Cc3ccccc3C(=O)O)O2)cc1,nt,nt,nt,nt,nt,1
COc1cc(C(F)(F)F)nc2ccc(C#CCOC(=O)Nc3ccccc3)cc12,3,-1,1,21*,5,-2
O=C(Cc1cccnc1)N1CC2(C1)[C@H](c1ccccc1)[C@@H](CO)N2C(=O)C1CCC1,nt,nt,nt,nt,nt,0
COc1ccc(NC(=O)CN2C(=O)S/C(=C/c3cccn3-c3ccc(C(=O)O)cc3)C2=O)cc1,-7,-1,39,7,7,72*
CC(=O)c1ccc(OCc2cc([N+](=O)[O-])cc3c2OCOC3)cc1,3,4,3,23*,-2,0
Cc1noc(C)c1NC(=O)N[C@H]1CC[C@@H](CC(=O)NCCCN(C)C)O[C@H]1CO,nt,nt,nt,nt,nt,-7
COc1ccc(CCn2c(N)c(C(=O)NCc3ccco3)c3nc4ccccc4nc32)cc1,9,4,-4,-9,-7,-4
O=C1NC(=Nc2ccc(O)cc2)S/C1=C/c1ccco1,-2,0,-2,1,4,39*
C[C@H](CO)N1C[C@H](C)[C@H](CN(C)CC2CCCCC2)OCCCC[C@H](C)Oc2ccc(NC(=O)Nc3ccc(F)cc3)cc2C1=O,nt,nt,nt,nt,nt,1
CC1(C)Cc2ccccc2C(Nn2cnnc2)=N1,2,-4,3,-1,0,-2
Cc1cccc(N2C(=O)Cc3ccccc3C2=O)c1,5,2,4,-6,-5,48*
CN(Cc1ccco1)c1ncnc2ccc(-c3ccoc3)cc12,-4,20*,nt,22*,13,39*
O=C(N/N=C1\CCCc2ccccc21)c1ccccc1Cl,3,3,-7,3,1,-3
O=C(Nc1ccc2c(c1)OCO2)C1Cc2c(-c3ccc4c(c3)OCO4)ccnc2O1 (stereo not drawn),-5,4,7,-4,-5,65*
